≈ marks a conversion by molar mass, not a printed value.
Legend:
[1] = Inhibition of beta-1,3-glucan synthase in Candida albicans MY1055 microsomal membrane assessed as inhibition of TCA-insoluble material formation using UDP-[3H]-glucose as substrate incubated for 2 hrs in presence of GTP by radioactivity-based assay; assay type: microsomes, Microsome
Procedure, shortened: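 GS IC50 measured using Candida albicans MY1055 microsomal membrane fragments as the enzyme source.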

[2] = test system: Candida albicans; test: Antifungal activity against Candida albicans MY1055 assessed as fungal growth inhibition measured after 24 hrs by liquid microdilution method; assay type: functional
Procedure, shortened: (§1)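 Broth microdilution per CLSI protocols in RPMI medium. Read-out is the MIC, the lowest concentration completely inhibiting fungal growth. Run without serum and with added serum.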

[3] = test system: Aspergillus fumigatus; test: Antifungal activity against Aspergillus fumigatus MF5668 assessed inhibition of fungal growth by measuring morphological changes measured after 24 hrs by microscopy; assay type: functional; conditions: read-out: MEC
Procedure, shortened: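 Microdilution per CLSI protocols in RPMI medium. Read-out is the minimum effective concentration (MEC). Run without serum and with 50% human serum.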

[4] = test system: Candida albicans; test: Antifungal activity against Candida albicans MY1055 assessed as fungal growth inhibition measured after 24 hrs in presence of 50% mouse serum by liquid microdilution method; assay type: functional; procedure, shortened: as §1
[5] = test system: Candida albicans; test: Antifungal activity against Candida albicans MY1055 infected in DBA/2 mouse model of disseminated candidiasis assessed as reduction in fungal burden in kidney by measuring log change in colony forming units at […], po bid for 7 days by TOKA; assay type: functional; conditions: time 7 day
Procedure, shortened: (§2)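 Murine disseminated candidiasis model (TOKA) in mice challenged with C. albicans MY1055 at 2.44 x 10^4 CFU/mouse. Dosed PO, or IP where stated. Kidneys collected aseptically 7 days after challenge and CFUs/g counted. Change in log CFU/g is relative to sham-treated controls; significance by two-tailed t test. Clearance is the percentage of kidneys below the detection limit.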

[6] = test system: Candida albicans; test: Antifungal activity against Candida albicans MY1055 infected in DBA/2 mouse model of disseminated candidiasis assessed as reduction in fungal burden in kidney by measuring log change in colony forming units at 0.125 mg/kg, po bid for 7 days by TOKA; assay type: functional; conditions: time 7 day; procedure, shortened: as §2
[7] = test system: Candida albicans; test: Antifungal activity against Candida albicans MY1055 infected in DBA/2 mouse model of disseminated candidiasis assessed as reduction in fungal burden in kidney by measuring log change in colony forming units at 0.03 mg/kg, po bid for 7 days by TOKA; assay type: functional; conditions: time 7 day; procedure, shortened: as §2
[8] = test system: Candida albicans; test: Antifungal activity against Candida albicans MY1055 infected in DBA/2 mouse model of disseminated candidiasis assessed as reduction in fungal burden in kidney by measuring log change in colony forming units at 0.5 mg/kg, ip bid for 7 days by TOKA; assay type: functional; conditions: time 7 day; procedure, shortened: as §2
[9] = test system: Candida albicans; test: Antifungal activity against Candida albicans MY1055 infected in DBA/2 mouse model of disseminated candidiasis assessed as reduction in fungal burden in kidney by measuring log change in colony forming units at 0.125 mg/kg, ip bid for 7 days by TOKA; assay type: functional; conditions: time 7 day; procedure, shortened: as §2
[10] = test system: Candida albicans; test: Antifungal activity against Candida albicans MY1055 infected in DBA/2 mouse model of disseminated candidiasis assessed as reduction in fungal burden in kidney by measuring log change in colony forming units at 0.03 mg/kg, ip bid for 7 days by TOKA; assay type: functional; conditions: time 7 day; procedure, shortened: as §2
[11] = test system: Candida albicans; test: Antifungal activity against Candida albicans MY1055 infected in DBA/2 mouse model of disseminated candidiasis assessed as reduction in fungal burden in kidney by measuring log change in colony forming units at 0.0078 mg/kg, ip bid for 7 days by TOKA; assay type: functional; conditions: time 7 day; procedure, shortened: as §2
[12] = test system: Candida albicans; test: Antifungal activity against Candida albicans MY1055 infected in ip dosed DBA/2 mouse model of disseminated candidiasis assessed as reduction in fungal burden in kidney administered bid for 7 days by TOKA; assay type: functional; conditions: 168 h, time 7 day; procedure, shortened: as §2
[13] = test system: Aspergillus fumigatus; test: Antifungal activity against Aspergillus fumigatus MF5668 infected in DBA/2N mouse assessed as mouse survival at 2 mg/kg, ip bid administered for 7 days starting from 15 to 30 mins post infection and measured up to 21 days relative to control; assay type: functional; conditions: 168 h, time 7 day
Procedure, shortened: (§3)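 DBA/2N mice were infected IV with A. fumigatus MF5668 (6.7 x 10^5 CFU/mouse) and treated IP bid for 7 days. Percent survival per dose group was scored at the end of the 21-day survival model and compared with the sham-treated control group.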

[14] = test system: Aspergillus fumigatus; test: Antifungal activity against Aspergillus fumigatus MF5668 infected in DBA/2N mouse assessed as mouse survival at 0.5 mg/kg, ip bid administered for 7 days starting from 15 to 30 mins post infection and measured up to 21 days relative to control; assay type: functional; conditions: 168 h, time 7 day; procedure, shortened: as §3
[15] = test system: Aspergillus fumigatus; test: Antifungal activity against Aspergillus fumigatus MF5668 infected in DBA/2N mouse assessed as mouse survival at 0.125 mg/kg, ip bid administered for 7 days starting from 15 to 30 mins post infection and measured up to 21 days relative to control; assay type: functional; conditions: 168 h, time 7 day; procedure, shortened: as §3
[16] = test system: Aspergillus fumigatus; test: Antifungal activity against Aspergillus fumigatus MF5668 infected in DBA/2N mouse assessed as mouse survival at 0.03 mg/kg, ip bid administered for 7 days starting from 15 to 30 mins post infection and measured up to 21 days relative to control; assay type: functional; conditions: 168 h, time 7 day; procedure, shortened: as §3
[17] = test system: Aspergillus fumigatus; test: Antifungal activity against Aspergillus fumigatus MF5668 infected in ip dosed DBA/2N mouse assessed as 90% mouse survival administered bid administered for 7 days starting from 15 to 30 mins post infection and measured up to 21 days; assay type: functional; conditions: 168 h, time 7 day
[18] = test system: Aspergillus fumigatus; test: Antifungal activity against Aspergillus fumigatus MF5668 infected in DBA/2N mouse assessed as mean survival time at 0.125 mg/kg, ip bid administered for 7 days starting from 15 to 30 mins post infection and measured up to 21 days; assay type: functional; conditions: time 7 day
Procedure, shortened: (§4)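 DBA/2N mice were challenged IV with A. fumigatus MF5668 at 6.7 x 10^5 CFU/mouse, then dosed IP twice daily for 7 days. Survival was followed over a 21-day model, and mean survival time in days was recorded per dose group. A sham-treated control group was run alongside.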

[19] = test system: Aspergillus fumigatus; test: Antifungal activity against Aspergillus fumigatus MF5668 infected in DBA/2N mouse assessed as mean survival time at 0.03 mg/kg, ip bid administered for 7 days starting from 15 to 30 mins post infection and measured up to 21 days; assay type: functional; conditions: time 7 day; procedure, shortened: as §4
[20] = test system: Aspergillus fumigatus; test: Antifungal activity against Aspergillus fumigatus MF5668 infected in ip dosed DBA/2N mouse assessed as 50% mouse survival administered bid administered for 7 days starting from 15 to 30 mins post infection and measured up to 21 days; conditions: 168 h

CC[C@H](C)C[C@H](C)CCCCCCCCC(=O)N[C@H]1C[C@@H](O)[C@@H](NCCN)NC(=O)[C@@H]2[C@@H](O)CCN2C(=O)[C@H]([C@H](O)CCN)NC(=O)[C@H]([C@H](O)[C@@H](O)c2ccc(O)cc2)NC(=O)[C@@H]2C[C@@H](O)CN2C(=O)[C@H]([C@@H](C)O)NC1=O [CASPOFUNGIN]
IC50 [1]: 0.001 µg/mL | MIC [2]: 0.06 µg/mL (≈ 0.0549 µM) | minimal effective concentration [3]: < 0.03 µg/mL | MIC [4]: 0.25 µg/mL | Activity [5]: -4.2 deltalog10CFU | Activity [6]: -4.2 deltalog10CFU | Activity [7]: -2.3 deltalog10CFU | Activity [8]: -3.96 deltalog10CFU | Activity [9]: -4 deltalog10CFU | Activity [10]: -3.28 deltalog10CFU | Activity [11]: -3.62 deltalog10CFU | ED99 [12]: < 0.0001 mg/kg | survival at 2 mg/kg [13]: 90% | survival at 0.5 mg/kg [14]: 90% | survival at 0.125 mg/kg [15]: 60% | survival at 0.03 mg/kg [16]: 50% | ED90 [17]: 0.83 mg/kg | MST [18]: 14.7 days | MST [19]: 13.1 days | ED50 [20]: 0.07 mg/kg
